Measurements: ChEMBL document CHEMBL1156178, “Discovery of novel 6,6-heterocycles as transient receptor potential vanilloid (TRPV1) antagonists” (J Med Chem, 2010)
Values after ≈ are worked out from the molar mass of the structure shown.

How the values were obtained:
[1] = target: Transient receptor potential cation channel subfamily V member 1 (Homo sapiens, UniProt Q8NER1); experiment: Antagonist activity at human recombinant TRPV1 expressed in HEK293 cells assessed as inhibition of capsaicin-induced calcium mobilization by FLIPR assay
[2] = Solubility in 0.1 N HCL after 4 hrs by HPLC/MS analysis; type: physicochemical
[3] = tested on: Rattus norvegicus; experiment: Clearance in rat at […] iv dose; type: ADME, organism-based; set-up: dose 1.5 mg/kg, route intravenous; details: in vivo
[4] = Metabolic stability in rat liver microsomes assessed as compound remaining at 1 uM after 10 mins by LCMS analysis; type: ADME, Microsome; details: read-out: Activity
Summary of the method: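 Compound (1 μM) incubated at 37 °C with 0.5 mg/mL male pooled rat liver microsomes; NADPH added to start the reaction. Aliquots were taken at 0 and 10 min and quenched into ice-cold acetonitrile with internal standard, then centrifuged. Parent was monitored as the M+1 ion by ESI-LCMS in selected-ion mode. Percent remaining was taken as the 10 min/0 min signal ratio, corrected by internal-standard recovery.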

[5] = species: Rattus norvegicus; experiment: Analgesic activity against carrageenan-induced thermal hyperalgesia in rat; type: functional; details: read-out: MED
[6] = Half life in rat at 2.7 mg/kg, iv and 2 mg/kg, po; type: ADME, organism-based; details: in vivo
[7] = tested on: MDR1; experiment: Apparent permeability across pig LLC-PK1 cells expressing MDR1; type: ADME, cell-based, Sus scrofa

Chain of Transient receptor potential cation channel subfamily V member 1 (Q8NER1 whole entry): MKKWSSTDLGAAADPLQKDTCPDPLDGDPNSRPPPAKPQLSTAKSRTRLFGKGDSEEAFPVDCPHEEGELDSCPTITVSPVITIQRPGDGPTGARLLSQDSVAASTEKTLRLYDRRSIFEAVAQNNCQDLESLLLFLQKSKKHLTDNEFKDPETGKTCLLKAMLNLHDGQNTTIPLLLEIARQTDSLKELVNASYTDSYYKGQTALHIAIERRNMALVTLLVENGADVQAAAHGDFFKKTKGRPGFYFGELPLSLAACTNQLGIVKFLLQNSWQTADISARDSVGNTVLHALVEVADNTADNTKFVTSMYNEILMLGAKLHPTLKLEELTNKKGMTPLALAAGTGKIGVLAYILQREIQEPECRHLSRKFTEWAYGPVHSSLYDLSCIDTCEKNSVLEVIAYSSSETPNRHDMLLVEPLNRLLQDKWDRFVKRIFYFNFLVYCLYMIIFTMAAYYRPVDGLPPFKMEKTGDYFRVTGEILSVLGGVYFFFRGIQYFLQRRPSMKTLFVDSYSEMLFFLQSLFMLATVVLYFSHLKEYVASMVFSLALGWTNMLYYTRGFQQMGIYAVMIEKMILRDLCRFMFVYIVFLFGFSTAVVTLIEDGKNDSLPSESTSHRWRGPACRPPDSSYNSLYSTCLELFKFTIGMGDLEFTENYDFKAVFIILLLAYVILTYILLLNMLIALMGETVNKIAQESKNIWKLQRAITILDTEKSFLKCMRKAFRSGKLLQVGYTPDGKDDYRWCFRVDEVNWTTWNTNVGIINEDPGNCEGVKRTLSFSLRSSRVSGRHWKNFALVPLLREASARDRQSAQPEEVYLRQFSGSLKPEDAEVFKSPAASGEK

Compound	IC50 [1] [nM]	solubility at 4 h [2] [µg/mL]	further results
FC(F)(F)c1ccc(Nc2cnnc3cc(-c4ncccc4C(F)(F)F)ccc23)nc1	29	–	–
FC(F)(F)c1ccc(Nc2ncnc3nc(-c4ncccc4C(F)(F)F)ccc23)cc1	0.83	9 (≈ 20.7 µM)	–
FC(F)(F)c1ccc(Nc2ncnc3cc(-c4ncccc4C(F)(F)F)ccc23)nc1	–	33 (≈ 75.8 µM)	CL [3]: 4.2 (ml/min)/kg; remaining at 10 min, 1 µM [4]: 91%
FC(F)(F)c1ccc(Nc2ncnc3nc(-c4ncccc4C(F)(F)F)cnc23)cc1	0.21	1 (≈ 2.29 µM)	–
COCc1nc(Nc2ccc(C(F)(F)F)cc2)c2ccc(-c3ncccc3C(F)(F)F)cc2n1	–	–	minimal effective dose [5]: 0.3 mg/kg
FC(F)(F)c1ccc(Nc2ncnc3cc(-c4ncccc4C(F)(F)F)ccc23)cc1 [NGD-8243]	–	16 (≈ 36.8 µM)	half-life [6]: 8 h; Papp [7]: 11 ×10⁻⁶ cm/s; minimal effective dose [5]: 0.1 mg/kg; remaining at 10 min, 1 µM [4]: 93%

More lines, main results first:

IC50 [1] [nM]	solubility at 4 h [2] [µg/mL]	Compound	further results
0.63	6 (≈ 13.8 µM)	FC(F)(F)c1ccc(Nc2ncnc3cc(-c4ncccc4C(F)(F)F)cnc23)cc1	–
308	38 (≈ 87.3 µM)	FC(F)(F)c1ccc(Nc2ccnc3cc(-c4ncccc4C(F)(F)F)cnc23)nc1	–
6.1	24 (≈ 55.3 µM)	FC(F)(F)c1ccc(Nc2ccnc3nc(-c4ncccc4C(F)(F)F)ccc23)cc1	–
